Calls of active or inactive are those of the source. The calls are words filed in the database; no cut-off is given here.
How the values were obtained:
Keratinocyte [1] = experiment: Antiinflammatory activity in primary human […] keratinocytes assessed as inhibition of IL-17A/TNF-alpha induced IL-8 production preincubated for 2 hrs followed by cytokine addition measured after 72 hrs by HTRF assay; assay type: functional, cell-based
Method in brief: (§1)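 Primary human keratinocytes were stimulated with IL-17, and the inflammatory response was read as increased IL-8 secretion. Cell viability was measured in the same cells as a secondary readout to separate specific inhibition from cytotoxicity. Betamethasone served as the assay control. Maximal inhibition of IL-8 release or of viability was recorded alongside IC50 where calculated.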

[2] = Cytotoxicity against primary human […] keratinocytes assessed as inhibition of cell viability at 10 uM preincubated for 2 hrs followed by cytokine addition measured after 72 hrs by PrestoBlue staining based fluorescence assay relative to control; parameters: species or system Keratinocyte; conditions: read-out: Imax
Keratinocyte [3] = experiment: Cytotoxicity against primary human […] keratinocytes assessed as inhibition of cell viability preincubated for 2 hrs followed by cytokine addition measured after 72 hrs by PrestoBlue staining based fluorescence assay; method in brief: as §1
Keratinocyte [4] = experiment: Antiinflammatory activity in primary human […] keratinocytes assessed as inhibition of IL-17A/TNF-alpha induced IL-8 production at 10 uM preincubated for 2 hrs followed by cytokine addition measured after 72 hrs by HTRF assay relative to control; assay type: functional
PBMC = experiment: Antiinflammatory activity in human PBMC assessed as inhibition of LPS-induced TNF-alpha production after 16 hrs by AlphaLisa assay; assay type: functional, cell-based
[5] = Homo sapiens, Keratinocyte, read-out: IC50

Structure (SMILES) | IC50 (Keratinocyte [1]; [5]) [µM] | inhibition at 72 h, 10 µM [2] [%] | IC50 (Keratinocyte [3]; keratinocyte) | Imax (Keratinocyte [4]) [%] | inhibition (PBMC) | IC50 (Keratinocyte [1]; keratinocyte) | IC50 (Keratinocyte [3]; [5]) [µM]
CC1=C2[C@H](/C=C(\C)C(=O)NCCc3ccc(Br)cc3)CC[C@@H](C)[C@H]2CC1 | 8.3 | 24 | Not Active | 60 | inactive |  | 
CC1=C2[C@H](/C=C(\C)C(=O)NCCN3CCOCC3)CC[C@@H](C)[C@H]2CC1 |  | 12 | Not Active | 17 | inactive | Not Active | 
CC1=C2[C@H](/C=C(\C)C(=O)O)CC[C@@H](C)[C@H]2CC1 [VALERENIC ACID] |  | 15 | Not Active | 4 | inactive |  | 
CC1=C2[C@H](/C=C(\C)C(=O)NCc3ccccc3F)CC[C@@H](C)[C@H]2CC1 | 2.8 | 72 |  | 85 | inactive |  | 8.7
CC1=C2[C@H](/C=C(\C)C(=O)NCc3ccccc3)CC[C@@H](C)[C@H]2CC1 | 2.9 | 72 |  | 84 | inactive |  | 9
CC1=C2[C@H](/C=C(\C)C(=O)NCc3cccc(F)c3)CC[C@@H](C)[C@H]2CC1 | 4.7 | 67 |  | 79 | inactive |  | 9.6
CC1=C2[C@H](/C=C(\C)C(=O)NCCc3ccc(F)cc3)CC[C@@H](C)[C@H]2CC1 |  | 17 | Not Active | 44 | inactive | Not Active | 
CC1=C2[C@H](/C=C(\C)C(=O)NCCc3ccccc3)CC[C@@H](C)[C@H]2CC1 | 7.5 | 11 | Not Active | 64 | inactive |  | 
CC1=C2[C@H](/C=C(\C)C(=O)NCCC(C)C)CC[C@@H](C)[C@H]2CC1 |  | 9 | Not Active | 22 | inactive | Not Active | 
C[C@H]1C[C@H]2[C@@H]3CCC4=CC(=O)C=C[C@]4(C)[C@@]3(F)[C@@H](O)C[C@]2(C)[C@@]1(O)C(=O)CO [BETAMETHASONE] |  |  |  | 49 |  |  | 0.3
CC1=C2[C@H](/C=C(\C)C(=O)NCCc3ccccn3)CC[C@@H](C)[C@H]2CC1 |  | 20 | Not Active | 14 | inactive | Not Active | 
CC1=C2[C@H](/C=C(\C)C(=O)NCc3ccc(F)cc3)CC[C@@H](C)[C@H]2CC1 | 4.9 | 61 |  | 70 | inactive |  | 9.6
COCCNC(=O)/C(C)=C/[C@@H]1CC[C@@H](C)[C@H]2CCC(C)=C12 |  | 7 | Not Active | 30 | inactive | Not Active | 
